# Measurements pooled from the literature.
# Target: 3-phosphoinositide-dependent protein kinase 1 (PDPK1, Homo sapiens, UniProt O15530)
# One construct used (O15530 1-556): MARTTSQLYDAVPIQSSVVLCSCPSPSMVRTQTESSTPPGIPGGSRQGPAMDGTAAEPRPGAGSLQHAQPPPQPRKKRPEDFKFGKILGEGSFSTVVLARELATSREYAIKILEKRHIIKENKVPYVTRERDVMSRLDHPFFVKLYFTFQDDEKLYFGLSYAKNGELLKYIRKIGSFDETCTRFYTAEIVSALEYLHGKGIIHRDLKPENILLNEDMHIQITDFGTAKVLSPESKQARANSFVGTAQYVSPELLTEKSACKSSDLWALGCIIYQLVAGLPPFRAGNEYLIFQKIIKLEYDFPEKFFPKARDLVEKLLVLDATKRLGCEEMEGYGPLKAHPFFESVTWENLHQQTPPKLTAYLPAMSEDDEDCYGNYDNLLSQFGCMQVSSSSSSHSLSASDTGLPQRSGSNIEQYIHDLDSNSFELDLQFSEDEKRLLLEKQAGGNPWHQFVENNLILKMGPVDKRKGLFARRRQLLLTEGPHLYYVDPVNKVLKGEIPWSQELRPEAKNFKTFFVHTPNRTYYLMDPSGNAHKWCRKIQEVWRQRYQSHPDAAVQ
Structure (SMILES),test,conditions,endpoint,value
CC(C)(C)c1cc(C=C(C#N)C#N)cc(Br)c1O,"enzyme activity, inhibitor",0.5 µM,remaining activity,102%
C#Cc1n[nH]c2c(-c3cn([C@@H](C)c4ccccn4)c(=O)[nH]c3=O)cc(F)cc12,"enzyme activity, inhibitor",0.1 µM,inhibition,4.7%
Nc1ncc(-c2nc(N3CCOCC3)nc(N3CCOCC3)n2)c(C(F)F)n1,"binding, competition with immobilised ligand",10 µM,remaining binding,83%
Cn1cncc1[C@@](O)(COc1ccc(C#N)cc1-c1ccc(OC(F)(F)F)cc1)c1ccc(C#N)cc1,"cell-free assay, competition with immobilised ligand",1 µM,remaining binding,96%
Cc1nn(C)cc1-c1nc2c(N3CCN(Cc4ccc(Cl)cc4)CC3)c(Cl)cnc2[nH]1,"binding, competition with immobilised ligand",1 µM,remaining binding,100%
O=c1[nH]c2ccccc2n1C1CCN(Cc2ccc(-c3[nH]c4cc5ncnc5cc4nc3-c3ccccc3)cc2)CC1,cell-free assay,0.5 µM,remaining signal,107%
C#Cc1n[nH]c2c(-c3cn([C@@H](C)c4ccccc4)c(=O)[nH]c3=O)cc(F)cc12,"enzyme activity, inhibitor",0.1 µM,inhibition,4%
COc1ncccc1-c1cnn2ccc(N3CCN(C(=O)OC(C)C)CC3)nc12,"binding, competition with immobilised ligand",1 µM,remaining binding,82%
Cn1cc(-c2cc(F)cc(N3CCn4c(cc5c4CCCC5)C3=O)c2CO)cc(Nc2ccc(N3CCN(C4COC4)CC3)cn2)c1=O,"enzyme activity, inhibitor",0.1 µM,inhibition,1%
